Active and inactive are the calls of the source. The calls are words filed in the database; no cut-off is given here.
Legend:
[1] = test system: Human immunodeficiency virus 2; experiment: Antiviral activity against HIV2 ROD infected in human CEM cells at 400 uM after 4 to 5 days; type: functional, organism-based; conditions: ISOLATE ROD, CCRF-CEM
Summary of the method: (§1)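 CEM cells (4.5×10^5/ml) were infected at 100 CCID50 per ml, mixed 1:1 with compound dilutions and incubated at 37 °C. Giant-cell formation was scored microscopically after 4–5 days. EC50 is the concentration preventing syncytium formation by 50%.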

HEL = experiment: Cytotoxicity against human HEL cells up to 200 uM after 3 days by MTS assay; type: cell-based; conditions: 72 h
[2] = Chemical stability assessed as half life of degradation in PBS of pH 7.3 by HPLC; type: physicochemical
Summary of the method: (§2)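 Compound at 0.1 mM initial concentration in buffer, incubated at 37 °C. Aliquots were taken at set times, frozen at −80 °C, then analysed by on-line cleaning-precolumn reversed-phase HPLC (C18, TEAB/acetonitrile gradient). Decomposition half-life was calculated, with products identified by co-injection with authentic samples.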

[3] = test system: Human immunodeficiency virus 1; experiment: Antiviral activity against HIV1 NL4-3 infected in MAGI-CCR5 cells at 400 uM after 2 days; type: functional, organism-based
Summary of the method: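 HIV-1 NL4.3 stock came from 293T cells transfected with the molecular clone and was titred by p24. MAGI-CCR5 cells (10^4 cells, integrated HIV promoter–LacZ reporter, in DMEM with 10% FBS) were pretreated for 4 h with 0–400 µM compound. They were then spinoculated with 100 ng CAp24 and grown with compound. After 2 days, cells were stained for β-galactosidase and blue cells counted; EC50 is a 50% drop in blue cells.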

[4] = test system: Mammalian orthoreovirus 1; experiment: Antiviral activity against Reovirus 1 infected in african green monkey Vero cells assessed as inhibition of virus-induced cytopathic effect up to 200 uM after 3 days; type: functional, organism-based
Summary of the method: (§3)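 Confluent cell monolayers in MEM with 10% FCS, 2 mM L-glutamine and 0.075% bicarbonate were inoculated with 100 times the 50% cell culture infective dose. Compounds were added after 1–2 h of virus adsorption. Cytopathic effect was scored microscopically at about 3 days as a percentage of untreated controls, and EC50 was read from graphical plots.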

[5] = test system: Vesicular stomatitis virus; experiment: Antiviral activity against VSV infected in human HEL cells assessed as inhibition of virus-induced cytopathic effect up to 200 uM after 3 days; type: functional, organism-based
[6] = Cytotoxicity against human MAGI-CCR5 cells at 400 uM; type: cell-based; conditions: magi-ccr5, 400 µM
Summary of the method: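 MAGI-CCR5 cells were exposed to 0–400 µM compound. CC50 is the concentration inhibiting cell proliferation by 50%.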

[7] = test system: Respiratory syncytial virus; experiment: Antiviral activity against RSV infected in human HeLa cells assessed as inhibition of virus-induced cytopathic effect up to 200 uM after 3 days; type: functional, organism-based; summary of the method: as §3
Coxsackievirus B4 = experiment: Antiviral activity against Coxsackievirus B4 virus infected in human HeLa cells assessed as inhibition of virus-induced cytopathic effect up to 200 uM after 3 days; type: functional, organism-based; summary of the method: as §3
[8] = Stability in human CEM cells assessed as half life of degradation by HPLC; type: ADME, cell-based; conditions: CEM (CCRF-CEM) cells
Summary of the method: (§4)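 CEM-SS cells were washed in PBS, resuspended at 30×10^6 cells/mL in 10 mM Tris–HCl, 140 mM KCl (pH 7.4), sonicated and clarified at 10,000 g. Compound (0.1 mM initial) was incubated in the extract at 37 °C. Aliquots were frozen at −80 °C and analysed by on-line cleaning C18 HPLC to derive half-life.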

HeLa = experiment: Cytotoxicity against human HeLa cells up to 200 uM after 3 days by MTS assay; type: cell-based; conditions: 72 h
Hepatitis C virus = experiment: Antiviral activity against HCV 1b infected in Huh-5-2 cells assessed as inhibition of subgenomic replication; type: functional, organism-based; conditions: Hepacivirus hominis, genotype 1b
Summary of the method: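 Huh-5-2 cells carry an HCV genotype 1b subgenomic replicon (I389luc-ubi-neo/NS3-3'/5.1) with a firefly luciferase fusion. They were seeded at 7000 cells/well without G418 and allowed to adhere for 24 h. Five 5-fold dilutions starting at 100 µM were then added for 72 h at 37 °C. Luciferase signal was expressed as % of untreated cultures to give EC50. Interferon alfa 2a (500 IU) served as positive control.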

Human alphaherpesvirus 2 = experiment: Antiviral activity against HSV2 infected in human HEL cells assessed as inhibition of virus-induced cytopathic effect up to 200 uM after 3 days; type: functional, organism-based; summary of the method: as §3
[9] = Chemical stability assessed as half life of degradation in culture media by HPLC; type: physicochemical
Summary of the method: (§5)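 Compound at an initial 0.1 mM was incubated at 37 °C in RPMI 1640 containing 10% heat-inactivated fetal calf serum. Aliquots were frozen at −80 °C and analysed by on-line precolumn-cleaning reversed-phase C18 HPLC with a TEAB/acetonitrile gradient. Decomposition half-lives were calculated.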

Vero = experiment: Cytotoxicity against african green monkey Vero cells up to 200 uM after 3 days by MTS assay; type: cell-based; conditions: chlorocebus sabaeus, 72 h
Human respirovirus 3 = experiment: Antiviral activity against Parainfluenza virus 3 infected in african green monkey Vero cells assessed as inhibition of virus-induced cytopathic effect up to 200 uM after 3 days; type: functional, organism-based; summary of the method: as §3
[10] = Chemical stability assessed as half life of degradation in PBS of pH 1.2 by HPLC; type: physicochemical; summary of the method: as §2
Vaccinia virus = experiment: Antiviral activity against Vaccinia virus infected in human HEL cells assessed as inhibition of virus-induced cytopathic effect up to 200 uM after 3 days; type: functional, organism-based; conditions: Orthopoxvirus vaccinia
Human alphaherpesvirus 1 = experiment: Antiviral activity against HSV1 infected in human HEL cells assessed as inhibition of virus-induced cytopathic effect up to 200 uM after 3 days; type: functional, organism-based; summary of the method: as §3
[11] = Cytotoxicity against human HuH5.2 cells up to 200 uM after 3 days by MTS assay; type: cell-based; conditions: huh-5-2, 72 h
Summary of the method: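 Parallel Huh-5-2 cultures were seeded at 7000 cells/well and treated like the replicon assay without luciferase reagents. Proliferation was measured 3 days after compound addition by MTS bioreduction to formazan, read in a plate reader.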

[12] = test system: Human immunodeficiency virus 1; experiment: Antiviral activity against HIV1 3B infected in human CEM cells at 400 uM after 4 to 5 days; type: functional, organism-based; conditions: CCRF-CEM; summary of the method: as §1
CCRF-CEM [13] = experiment: Cytotoxicity against human CEM cells at 400 uM after 3 days by MTS assay; type: cell-based; conditions: 72 h
Sindbis virus = experiment: Antiviral activity against […] virus infected in african green monkey Vero cells assessed as inhibition of virus-induced cytopathic effect up to 200 uM after 3 days; type: functional, organism-based; summary of the method: as §3
Punta Toro virus = experiment: Antiviral activity against Punta Toro virus infected in african green monkey Vero cells assessed as inhibition of virus-induced cytopathic effect up to 200 uM after 3 days; type: functional, organism-based; summary of the method: as §3
[14] = Chemical stability assessed as half life of degradation in PBS of pH 11.5 by HPLC; type: physicochemical; summary of the method: as §2
[15] = Chemical stability in PBS of pH 1.2 by HPLC; type: physicochemical; conditions: buffer
Summary of the method: (§6)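 Compound at an initial 0.1 mM was incubated at 37 °C in buffer at pH 1.2, 7.3 or 11.5. Timed aliquots were frozen at −80 °C and analysed directly by on-line precolumn-cleaning C18 HPLC (0.05 M TEAB to TEAB/CH3CN gradient). Half-lives of decomposition were calculated.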

[16] = Chemical stability in PBS of pH 7.3 by HPLC; type: physicochemical; conditions: buffer; summary of the method: as §6
[17] = Chemical stability in PBS of pH 11.5 by HPLC; type: physicochemical; conditions: buffer; summary of the method: as §6
[18] = Chemical stability in culture media by HPLC; type: physicochemical; summary of the method: as §5
CCRF-CEM [19] = experiment: Stability in human CEM cells by HPLC; type: ADME, cell-based; summary of the method: as §4

Compound	Activity [1]	Activity (HEL)	Activity [3]	Activity [4]	Activity [5]	Activity [6]	Activity [7]	Activity (Coxsackievirus B4)	Activity (HeLa)	Activity (Hepatitis C virus)	Activity (Human alphaherpesvirus 2)	Activity (Vero)	Activity (Human respirovirus 3)	Activity (Vaccinia virus)	Activity (Human alphaherpesvirus 1)	Activity [11]	Activity [12]	Activity (CCRF-CEM [13])	Activity (Sindbis virus)	Activity (Punta Toro virus)	also measured
Cc1cn([C@H]2C=C[C@@H](CC[PH](=O)O)O2)c(=O)[nH]c1=O	inactive	Non-toxic	inactive	inactive	inactive	Non-toxic	inactive	inactive	Non-toxic	inactive	inactive	Non-toxic	inactive	inactive	inactive	Non-toxic	inactive	Non-toxic	inactive	inactive	half-life [2]: > 48 h; half-life [8]: 2 h; half-life [9]: 11 h; half-life [10]: 28 h; half-life [14]: > 48 h
BP(=O)(O)CC[C@@H]1C=C[C@H](n2cc(C)c(=O)[nH]c2=O)O1	inactive	Non-toxic	inactive	inactive	inactive	Non-toxic	inactive	inactive	Non-toxic	inactive	inactive	Non-toxic	inactive	inactive	inactive	Non-toxic	inactive	Non-toxic	inactive	inactive	half-life [2]: 22 h; half-life [8]: 3 h; half-life [9]: 1.6 h; half-life [10]: 16 h; half-life [14]: > 48 h
BP(=O)(O)CC[C@H]1O[C@@H](n2cc(C)c(=O)[nH]c2=O)C[C@@H]1N=[N+]=[N-]	inactive	Non-toxic	inactive	inactive	inactive	Non-toxic	inactive	inactive	Non-toxic	inactive	inactive	Non-toxic	inactive	inactive	inactive	Non-toxic	inactive	Non-toxic	inactive	inactive	Stability [15]: Stable; half-life [8]: > 48 h; Stability [16]: Stable; half-life [9]: 3.1 h; Stability [17]: Stable
Cc1cn([C@H]2C[C@H](N=[N+]=[N-])[C@@H](CC[PH](=O)O)O2)c(=O)[nH]c1=O	inactive	Non-toxic	inactive	inactive	inactive	Non-toxic	inactive	inactive	Non-toxic	inactive	inactive	Non-toxic	inactive	inactive	inactive	Non-toxic	inactive	Non-toxic	inactive	inactive	Stability [18]: Stable; Stability (CCRF-CEM [19]): Stable; Stability [15]: Stable; Stability [16]: Stable; Stability [17]: Stable

Source: ChEMBL document CHEMBL1154819, “Synthesis and antiviral activity of boranophosphonate isosteres of AZT and d4T monophosphates” (Eur J Med Chem, 2010)
